For 10 compounds, IC50 results are on record in BindingDB's records for doi:10.1021/np5000704 (University of North Carolina At Greensboro, 2014).

Positions of bridges follow the written chain, without caps; N, C: chain ends. Residues, ends and D or L forms follow the SMILES beside them.

The target in this assay is T1, Accessory gene regulator protein A (Staphylococcus aureus, UniProt P0A0I7).
T1 sequence (P0A0I7 whole entry): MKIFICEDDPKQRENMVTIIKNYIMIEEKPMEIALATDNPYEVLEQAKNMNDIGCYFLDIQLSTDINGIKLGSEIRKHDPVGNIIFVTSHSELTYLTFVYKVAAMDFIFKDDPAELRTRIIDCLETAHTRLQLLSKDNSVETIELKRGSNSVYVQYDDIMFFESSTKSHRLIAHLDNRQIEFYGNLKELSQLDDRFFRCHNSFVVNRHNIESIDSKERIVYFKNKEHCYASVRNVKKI
As to the kind of experiment: Inhibition of AGR quorum sensing system in methicillin-resistant Staphylococcus aureus AH2759 incubated for 15 hrs by P3-LUX reporter gene assay. In outline:
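S. aureus AH2759 (USA300 LAC, plasmid agr P3-luxABCDE) grown overnight in TSB with chloramphenicol 10 μg/mL, then diluted to a final 1:500. Compounds were added at 0.1–1000 μM final with 1% DMSO. Incubated at 37 °C with 250 rpm shaking. OD600 and luminescence were read hourly from 15 h. IC50 came from a weighted four-parameter logistic fit of OD-normalized luminescence; growth-delayed wells were excluded. AIP-2 (2–500 nM) was the control.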
The term IC50 denotes the midpoint of a concentration-inhibition curve. Read a high IC50 as a need for much substance. For `O=C(O)c1cc(O)c2c(c1)C(=O)c1cc(O)c(O)c(O)c1C2=O`, the IC50 is 120 µM.

On to `CC(=O)C(O)c1cc(O)c2c(c1)C(=O)c1cc(O)cc(O)c1C2=O` (stereo not given), for which the IC50 was 30.1 µM. Compared with the last compound, the IC50 is about 4-fold lower.

`C[C@H](O)Cc1cc(O)c2c(c1)C(=O)c1cc(O)cc(O)c1C2=O` gave an IC50 of 8.9 µM. The result for `Cc1cc(O)c2c(c1)C(=O)c1cc(O)cc(O)c1C2=O` [1,3,8-trihydroxy-6-methylanthra-9,10-quinone] reads 17.1 µM; that for `C[C@@H](O)[C@@H](O)c1cc(O)c2c(c1)C(=O)c1cc(O)cc(O)c1C2=O`, 26.5 µM.

`O=C(O)c1cc(O)c2c(c1)C(=O)c1cc(O)cc(O)c1C2=O` [MLS000876948] yielded an IC50 of 30.6 µM. This IC50 and that of the compound before are within 1.5-fold of each other. The result for `O=C1c2cc(O)cc(O)c2C(=O)c2c(O)cc(CO)cc21` reads 8.1 µM.

For `O=C(O)c1cc(O)c2c(c1)C(=O)c1cc(O)c(Cl)c(O)c1C2=O` [6-chloro-4,5,7-trihydroxy-9,10-dioxo-9,10-dihydroanthracene-2-carboxylic acid], the IC50 was determined as 37.8 µM. The result for `CC(=O)Cc1cc(O)c2c(c1)C(=O)c1cc(O)cc(O)c1C2=O` reads 19.8 µM.

As for `CC(C)C[C@@H]1NC(=O)[C@H](CO)NC(=O)[C@H](CO)NC(=O)[C@@H](NC(=O)[C@H](C)NC(=O)[C@H](CC(N)=O)NC(=O)[C@@H](NC(=O)CN)C(C)C)CSC(=O)[C@H](Cc2ccccc2)NC1=O` (H-GVNACSSLF; thioester 5-C), the IC50 stood at 0.012 µM.
